This note sets out measurements from ChEMBL document CHEMBL1641600, “Novel bifunctional alkylating agents, 5,10-dihydropyrrolo[1,2-b]isoquinoline derivatives, synthesis and biological activity” (Bioorg Med Chem, 2011).

SMILES strings stand for the structures. Activity calls are given as the source filed them. The calls are words filed in the database; no cut-off is given here.

The nature of assay [1]: Cytotoxicity against human OECM1 cells after 72 hrs by Alamar blue assay. The format is functional, cell-based. Particulars: OECM1, 72 h. The gist of the method:
(§1)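 H1299, PC3, OECM1 and U87 cells exposed 72 h to six or seven drug concentrations. Alamar blue added for 6 h at 37 °C; absorbance read at 570 and 600 nm. IC50 obtained from dose-effect data by the median-effect principle.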
On the technique in general: Alamar Blue is a resazurin reagent that responds to reducing activity.

The nature of assay [2]: Cytotoxicity against human U87 cells after 72 hrs by Alamar blue assay. The format is functional, cell-based, U-87MG ATCC. As to conditions: U-87 MG. The gist of the method:
as §1

Assay [3] is described as follows: Cytotoxicity against human H1299 cells after 72 hrs by Alamar blue assay. As to conditions: NCI-H1299, 72 h. The format is functional, cell-based. The gist of the method:
as §1

Assay [4] relates to PC-3. Description: Cytotoxicity against human PC3 cells after 72 hrs by Alamar blue assay. Particulars: PC-3, 72 h. Type of assay: functional, cell-based. The gist of the method: as §1
Assay [5] concerns MX1. Nature of the assay: Cytotoxicity against human MX1 cells after 72 hrs by SRB assay. The format is functional, cell-based. Particulars: MX1, 72 h. The method, boiled down:
(§2)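 MX-1 breast and HCT-116 colon carcinoma cells exposed 72 h to six or seven drug concentrations. Growth measured by SRB assay with microplate absorbance. IC50 obtained from dose-effect data by the median-effect principle.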
For orientation: Sulforhodamine B stains cellular protein and so reports cell mass.

Assay [6] deals with HCT-116. Nature of the assay: Cytotoxicity against human HCT116 cells after 72 hrs by SRB assay. Type of assay: functional, cell-based. As to conditions: HCT-116, 72 h. The gist of the method:
as §2

The subject of assay [7] is CCRF-CEM. Description: Cytotoxicity against vinblastine-resistant human CCRF-CEM cells after 72 hrs by XTT assay. The format is functional, cell-based. The method, boiled down: (§3)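 Leukemic CCRF-CEM and its Taxol- and vinblastine-resistant sublines exposed 72 h to six or seven drug concentrations. XTT with phenazine methosulfate added for 6 h at 37 °C; absorbance read at 450 and 630 nm. IC50 obtained from dose-effect data by the median-effect principle.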
In general terms: Tetrazolium assays rely on reduction of a dye to a coloured formazan, in cell work by metabolically active cells.

The test system of assay [8] is CCRF-CEM. Nature of the assay: Cytotoxicity against Taxol-resistant human CCRF-CEM cells after 72 hrs by XTT assay. The format is functional, cell-based. The gist of the method:
as §3

Assay [9] concerns CCRF-CEM. Nature of the assay: Cytotoxicity against human CCRF-CEM cells after 72 hrs by XTT assay. The format is functional, cell-based. The gist of the method:
as §3

Assay [10] has as its system MX1. Nature of the assay: Antitumor activity against human MX1 cells implanted in mouse assessed as complete suppression in tumor size at 30 mg/kg, iv Q2D for 2 times measured on day 8 and 10. The format is functional, organism-based. More on the design: dose 30 mg/kg. The gist of the method:
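Athymic nu/nu nude mice (outbred Swiss background, male, ≥8 weeks, about 22 g) bearing human tumor xenografts; MX-1 dosed iv Q2D×2 (day 8 and 10), SK-OV-3 dosed iv QD×4 from day 22. Tail-vein injection in DMSO/Tween 80/saline vehicle at the maximal tolerable dose. Tumor volume measured by caliper (length×width×height or width); body weight followed; n = 4.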

Assay [11] concerns Nucleic Acid. Nature of the assay: Induction of Escherichia coli pEGFP-N1 DNA cross-linking at 1 to 20 uM after 2 hrs by alkaline agarose gel shift assay. The format is nucleic-acid assay. The method, boiled down:
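pEGFP-N1 plasmid DNA (1.5 µg) incubated with compound (1–20 µM) in binding buffer (3 mM NaCl/1 mM sodium phosphate pH 7.4, 1 mM EDTA) for 2 h at 37 °C. Plasmid then linearized with BamHI, ethanol-precipitated, and resolved on alkaline agarose gel into single-stranded and cross-linked bands. Melphalan (1, 5, 10 µM) as positive control.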

The test system of assay [12] is CCRF-CEM. Description: Ratio of IC50 for Taxol-resistant human CCRF-CEM cells to IC50 for human CCRF-CEM cells.
The test system of assay [13] is NCI-H1299. Nature of the assay: Cell cycle arrest in human H1299 cells assessed as accumulation at S phase at 5 uM after 24 hrs by propidium iodide staining-based flow cytometry. Particulars: NCI-H1299, 24 h.
Assay [14] relates to NCI-H1299. Description: Cell cycle arrest in human H1299 cells assessed as accumulation at G1 phase at 5 uM after 24 hrs by propidium iodide staining-based flow cytometry. As to conditions: NCI-H1299, 24 h.
Assay [15] relates to NCI-H1299. Description: Cell cycle arrest in human H1299 cells assessed as accumulation at S phase at 2.5 uM after 24 hrs by propidium iodide staining-based flow cytometry. As to conditions: NCI-H1299, 24 h.
Assay [16] relates to NCI-H1299. Nature of the assay: Cell cycle arrest in human H1299 cells assessed as accumulation at S phase at 1.25 uM after 24 hrs by propidium iodide staining-based flow cytometry. As to conditions: NCI-H1299, 24 h.
For assay [17], the system named is NCI-H1299. Nature of the assay: Cell cycle arrest in human H1299 cells assessed as accumulation at G1 phase at 2.5 uM after 24 hrs by propidium iodide staining-based flow cytometry. Particulars: NCI-H1299, 24 h.
Assay [18] deals with NCI-H1299. Nature of the assay: Cell cycle arrest in human H1299 cells assessed as accumulation at G2/M phase at 5 uM after 24 hrs by propidium iodide staining-based flow cytometry. Particulars: NCI-H1299, 24 h.
The subject of assay [19] is NCI-H1299. Nature of the assay: Cell cycle arrest in human H1299 cells assessed as accumulation at G1 phase at 1.25 uM after 24 hrs by propidium iodide staining-based flow cytometry. As to conditions: NCI-H1299, 24 h.
The subject of assay [20] is NCI-H1299. Nature of the assay: Cell cycle arrest in human H1299 cells assessed as accumulation at subG1 phase at 5 uM after 24 hrs by propidium iodide staining-based flow cytometry. Particulars: NCI-H1299, 24 h.
The test system of assay [21] is NCI-H1299. Description: Cell cycle arrest in human H1299 cells assessed as accumulation at G2/M phase at 2.5 uM after 24 hrs by propidium iodide staining-based flow cytometry. Particulars: NCI-H1299, 24 h.
The test system of assay [22] is NCI-H1299. Description: Cell cycle arrest in human H1299 cells assessed as accumulation at G2/M phase at 1.25 uM after 24 hrs by propidium iodide staining-based flow cytometry. Particulars: NCI-H1299, 24 h.
Assay [23] deals with NCI-H1299. Description: Cell cycle arrest in human H1299 cells assessed as accumulation at subG1 phase at 2.5 uM after 24 hrs by propidium iodide staining-based flow cytometry. Particulars: NCI-H1299, 24 h.
The subject of assay [24] is NCI-H1299. Description: Cell cycle arrest in human H1299 cells assessed as accumulation at subG1 phase at 1.25 uM after 24 hrs by propidium iodide staining-based flow cytometry. Particulars: NCI-H1299, 24 h.
The subject of assay [25] is SK-OV-3. Nature of the assay: Antitumor activity against human SKOV3 cells implanted in mouse assessed as significant suppression in tumor size at 20 mg/kg, iv QD for 4 times measured on day 22.

For `Cc1c(CO)c(CO)c2n1Cc1ccccc1C2`, the IC50 – broadly, the concentration at which inhibition is half-maximal – in assay [1] stood at 6100 nM; in [2], 27900 nM; in [3], 2480 nM; in [4], 6070 nM; in assay [5] it was 660 nM; in assay [6], 290 nM. The IC50 in assay [7] was found to be 90 nM; in assay [8], 100 nM; in [9] it was 80 nM. Further, the result in assay [10], in assay [11] and in assay [25] was Active. The “Ratio IC50” value in [12] amounted to 1.22. The cell population % at 5 µM in [13] was 24.7%; in [14], 0.5%; in assay [18] it was 48.4%; in assay [20], 26.5%. Besides, the cell population % at 2.5 µM in assay [15] was 18.3%; in assay [17], 7.7%; in assay [21], 47.3%; in assay [23], 26.6%. Further, the cell population % at 1.25 µM in assay [16] turned out to be 32.7%; in [19], 5.6%; in assay [22], 40.1%; in [24], 21.6%.

Turning to `Cc1c(COC(=O)NC(C)C)c(COC(=O)NC(C)C)c2n1Cc1ccccc1C2`, the half-inhibitory concentration (IC50) in assay [1] came to 11800 nM; in assay [2] it was 26600 nM; in [3], 9770 nM; in [4] it was 16900 nM; in assay [5] it was 1280 nM; in assay [6] it was 1380 nM. Further, the IC50 in assay [7] was determined as 140 nM; in assay [8] it was 230 nM; in assay [9], 270 nM. For the same compound, the “Ratio IC50” value in assay [12] was 0.84.

On to `CCNC(=O)OCc1c(COC(=O)NCC)c(-c2ccc(Cl)cc2)n2c1Cc1ccccc1C2`, for which the IC50 in [1] is 25300 nM; in [2] it was 33600 nM; in assay [3] it was 37200 nM; in assay [4] it was 11000 nM; in assay [5] it was 1690 nM; in assay [6], 620 nM. In addition, the concentration for half-maximal inhibition (IC50) in [7] was found to be 570 nM; in assay [8], 350 nM; in assay [9], 590 nM. Moreover, the “Ratio IC50” value in [12] is given as 0.59.

For `COc1ccc(-c2c(CO)c(CO)c3n2Cc2ccccc2C3)cc1`, the IC50 came out at 6120 nM in assay [1]; 10600 nM in assay [2]; 13900 nM in [3]; 10900 nM in [4]; 1990 nM in [5]; 1130 nM in assay [6]. Also, the IC50 in assay [7] turned out to be 110 nM; in [8], 250 nM; in assay [9], 230 nM. For the same compound, in assay [12], the “Ratio IC50” value worked out at 1.02.

For `CCNC(=O)OCc1c(COC(=O)NCC)c(-c2ccc(OC)cc2)n2c1Cc1ccccc1C2`, the IC50 was found to be 10500 nM in assay [1]; 17100 nM in assay [2]; 27600 nM in [3]; 18500 nM in assay [4]; 1270 nM in assay [5]; 750 nM in assay [6]. For the same compound, the IC50 in [7] was determined as 350 nM; in [8], 220 nM; in assay [9], 370 nM. In addition, the “Ratio IC50” value in [12] is listed as 0.58.

Turning to `OCc1c(CO)c(-c2ccc(Cl)cc2)n2c1Cc1ccccc1C2`, the half-inhibitory concentration (IC50) in assay [1] was 12000 nM; in [2], 26700 nM; in [3], 24700 nM; in [4], 9850 nM; in [5], 3280 nM; in assay [6], 3060 nM. Besides, the half-inhibitory concentration (IC50) was 720 nM in [7], 770 nM in [8] and 600 nM in [9]. Besides, in assay [12], the “Ratio IC50” value is listed as 1.28.
